# Screening data as filed in PubChem BioAssay.
# Calb FLC: C. albicans growth modulation with fluconazole | AID 1979 | 300,000 compounds, 0.57% hits | growth inhibition, % (no concentration beside the values) | C. albicans CaCi-2 (fluconazole-resistant clinical isolate) + fluconazole, Alamar Blue growth, 48 h;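 active = growth inhibition above about 58% in most replicates, limit read from the data, passing the limit was not always enough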;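 note: all wells also contain fluconazole at 8 µg/ml as a sub-toxic cotreatment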
# CSC inhib: cancer stem cell inhibition | inhibition, % at 7.5 µM | 300,000 compounds, 1.1% hits | cancer stem cell-like cells viability, luminescence | AID 2717; in the data active = inhibition above about 75%; tested in HMLE shEcad cells
# SKKanGAS inh: inhibitors of SKKanGAS S. pyogenes growth in kanamycin (SK-promoter or general growth effect); BacTiter-Glo, 6 h; 300,000 compounds, 1.3% hits; AID 1662; inhibition, % at 7.5 µM;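 active = mean replicate score, as percent of positive control median, at least 50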;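 note: strain carries kanamycin resistance gene driven by streptokinase promoter and grows in 40 µg/ml kanamycin; loss of luminescence reflects streptokinase promoter inhibition or plain growth inhibition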
# Beta cell apopt: beta cell apoptosis inhibition; INS-1E cytokine-induced death, ATP luminescence, 48 h; percent of positive-control rescue, neutral wells zero; protection from apoptosis, % (no concentration beside the values); 300,000 compounds, 0.8% hits;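 active = Every replicate reaches about 75%, or at least half do and their mean reaches it too, limit read from the data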;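 note: higher means more ATP so stronger rescue from cytokine killing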
# T cruzi repl: T. cruzi replication inhibition. T. cruzi beta-gal in NIH3T3, luminescence, 90 h. AID 1885. inhibition, % (test concentration not listed). 300,000 compounds, 1.4% hits;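 active = mean inhibition across valid replicates above about 55%, limit read from the data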;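 note: signal also drops with host cell toxicity which is not excluded here; higher percent means less beta-gal luminescence so fewer parasites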
#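 System: NIH/3T3 fibroblasts plus reporter T. cruzi. Medium: DMEM plus 2% FBS. Probe or stimulus: 5000 reporter trypomastigotes per well. Compound: single 50 nL compound addition per well in DMSO. Incubation: co-culture of at least 90 h after 3 h attachment. Detection: GalScreen β-gal luminescence, detergent lysis, 60 min. Evaluation: parasite load inhibition, %.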
# Mdm2-MdmX inh: disrupts the human Mdm2-MdmX interaction | O15151+Q00987 | SaOS-2 split-luciferase Mdm2/MdmX complementation, luminescence | inhibition, % at 8 µM | 330,000 compounds, 3% hits | AID 485346;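 active = inhibition of at least 50% at 8 µM in the primary screen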
# Target sequence (O15151 whole entry, looked up): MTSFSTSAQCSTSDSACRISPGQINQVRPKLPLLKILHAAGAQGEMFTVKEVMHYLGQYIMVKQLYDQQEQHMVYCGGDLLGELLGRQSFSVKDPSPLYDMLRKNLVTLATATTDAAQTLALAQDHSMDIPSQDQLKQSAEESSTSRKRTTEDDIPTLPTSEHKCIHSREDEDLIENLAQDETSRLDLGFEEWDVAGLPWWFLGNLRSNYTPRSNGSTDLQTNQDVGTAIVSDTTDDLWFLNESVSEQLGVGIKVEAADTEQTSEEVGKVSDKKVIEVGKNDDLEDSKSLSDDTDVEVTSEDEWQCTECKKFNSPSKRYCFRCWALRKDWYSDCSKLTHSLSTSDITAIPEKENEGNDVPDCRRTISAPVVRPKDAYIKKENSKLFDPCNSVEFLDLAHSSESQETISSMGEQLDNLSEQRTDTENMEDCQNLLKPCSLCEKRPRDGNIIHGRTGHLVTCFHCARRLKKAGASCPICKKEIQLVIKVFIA
# Target sequence (Q00987 whole entry, looked up): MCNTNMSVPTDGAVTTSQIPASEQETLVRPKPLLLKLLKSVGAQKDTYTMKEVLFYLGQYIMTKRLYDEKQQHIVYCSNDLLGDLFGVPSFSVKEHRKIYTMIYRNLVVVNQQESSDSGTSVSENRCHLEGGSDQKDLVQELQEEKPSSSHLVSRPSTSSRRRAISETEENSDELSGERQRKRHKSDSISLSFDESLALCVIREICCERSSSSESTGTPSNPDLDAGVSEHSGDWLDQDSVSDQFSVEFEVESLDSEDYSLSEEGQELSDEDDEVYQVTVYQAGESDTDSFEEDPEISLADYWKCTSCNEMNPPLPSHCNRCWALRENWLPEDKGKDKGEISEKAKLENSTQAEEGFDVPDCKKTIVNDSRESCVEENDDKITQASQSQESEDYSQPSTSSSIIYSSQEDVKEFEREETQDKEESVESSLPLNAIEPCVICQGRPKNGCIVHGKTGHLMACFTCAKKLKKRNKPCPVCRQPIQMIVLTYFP
# Mdm2-MdmX conf: confirmation of human Mdm2/MdmX interaction inhibitors. shares compounds with Mdm2-MdmX inh. Mdm2-MdmX binding, luminescent assay. inhibition, % at 8 µM. 10,000 compounds, 55% hits. AID 489028; in the data active = inhibition above about 40%
# FLuc counter: inhibits full-length luciferase, flagging false Mdm2/MdmX hits; AID 504607; SaOS-2 full-length luciferase counterscreen, luminescence; shares compounds with Mdm2-MdmX inh; inhibition, % at 8 µM; 6,200 compounds, 77% hits;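 active = mean inhibition at 8 µM reaching about 37%, which flags the compound as non-specific, limit read from the data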;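 note: p53-null SaOS-2 cells with luciferase driven by a doxycycline-inducible promoter; compound on cells about two nights before reading with doxycycline added after day one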
# Hits are given with their value; - = inactive; ? = inconclusive; . = no result given. An excerpt weighted towards active compounds, which were near 5.7% of everything screened.
SMILES,Calb FLC,CSC inhib,SKKanGAS inh,Beta cell apopt,T cruzi repl,Mdm2-MdmX inh,Mdm2-MdmX conf,FLuc counter
COC(=O)c1ccccc1OC(=O)c1cccnc1,-,-,-,-,-,-,.,.
COc1ccc(N(CC(=O)NCCc2ccccc2)C(=O)c2csnn2)cc1,-,.,-,-,-,-,.,.
COc1ccc(N2C(N)=NC(N)=NC23CCCC3)cc1,-,-,-,-,-,-,.,.
Cc1cc(Oc2ccccc2)nc(NCc2ccccc2)n1,-,-,-,-,-,-,.,.
CCn1c2ccccc2c2cc(/C=N/NC(=O)c3ccc(O)cc3)ccc21,-,-,-,-,-,-,.,.
COc1ccc(C2CC(c3cccc(C(F)(F)F)c3)=NN2c2ccc(S(N)(=O)=O)cc2)cc1 (stereo not given),.,.,.,.,.,87.1,-,.
O=C(CCCCCn1c(=S)[nH]c2ccc(N3CCOCC3)cc2c1=O)NCc1cccc(Cl)c1,-,-,-,-,-,-,.,.
CCOc1cc(C2C(C#N)=C(N)OC(C)=C2C(C)=O)c(Br)c(Br)c1OC(C)C (stereo not given),-,-,-,-,-,64.4,47.0,48.8
CCN(CC)CCCn1c2c(c(SCC(=O)Nc3cc(OC)cc(OC)c3)nc1=O)CCC2,-,-,-,-,-,-,.,.
CC(O)(CS(=O)(=O)Cc1ccc(Cl)cc1)C(=O)Nc1cccc(C(F)(F)F)c1 (stereo not given),-,-,-,-,-,-,.,.
CC1CCc2cc(F)ccc2N1C(=O)CSc1nnc2c(n1)[nH]c1ccc(F)cc12 (stereo not given),-,-,-,-,-,84,-,.
S=C(NCc1ccccc1)N1CCn2cccc2C1c1ccncc1 (stereo not given),-,-,-,-,-,-,.,.
CCN(C(=O)COC(=O)CCC(=O)c1cccs1)c1ccccc1,.,-,.,-,.,-,.,.
CCOc1ccccc1N1CC(O)=C(c2nc3ccccc3s2)C1=N,-,-,-,-,-,56.8,57.5,57.8
Cc1sc2ncnc(N3CCC(C(=O)Nc4ccc(S(N)(=O)=O)cc4)CC3)c2c1C,.,.,.,-,.,61,43,72
COc1cccc(/C=N\NC(=O)c2ccc(Cn3cc(Br)c([N+](=O)[O-])n3)o2)c1O,102.4,-,-,96.0,64.1,59.5,73.5,43.0
Fc1ccc(Sc2nc(-c3ccccc3)nnc2C(F)(F)F)cc1,-,.,-,-,-,78,-,.
COc1ccc(C(C(=O)NC2CCCC2)N(C(=O)c2snc(-c3ccc(F)cc3)c2N)c2cccc(F)c2)cc1 (stereo not given),-,-,-,-,-,61.9,-,.
COc1ccc(C(=O)c2ccc(Br)cc2)c2ccccc12,-,-,-,-,-,52,53,80
N/C(Cc1ccc([N+](=O)[O-])cc1)=N\OC(=O)c1cccc(Br)c1,?,-,-,-,-,60.9,-,.
Cc1c(-c2ccc(Cl)cc2)oc(=O)c2c(N)n(-c3ccccc3)nc12,-,-,-,-,-,86,-,.
Cc1ccc(Nc2nc3nonc3[nH]c2=O)cc1Cl,-,-,106.1,-,-,76.0,80.1,72.0
CN1CCN(C2Cc3ccc(F)cc3Sc3cc(F)c(Cl)cc32)CC1 (stereo not given),-,100.8,97.3,.,-,64.7,40.7,56.5
NC1(C#Cc2ccc3oc(=O)c(-n4cc(-c5ccsc5)nn4)cc3c2)CCCCC1,.,-,.,-,.,94,-,.
COc1cc(O)cc(O)c1C(=O)/C=C/c1ccccc1,-,-,-,-,-,52,-,.
SMILES,Calb FLC,CSC inhib,SKKanGAS inh,Beta cell apopt,T cruzi repl,Mdm2-MdmX inh,Mdm2-MdmX conf,FLuc counter
COc1ccc(-c2ccc(C#N)c(SCC(=O)Nc3sc4c(c3C#N)CCC4)n2)cc1OC,-,-,-,-,-,97,63,102
Cc1cccc(NC(=O)c2nc[nH]c2C(=O)NCCCCCCNC(=O)c2[nH]cnc2C(=O)Nc2cccc(C)c2)c1,.,-,.,-,.,70.7,-,.
CCc1ccc(OCc2n[nH]c(=S)n2Cc2ccccc2)cc1,-,-,-,-,-,-,.,.
CCOc1ccc2nc(SCC(=O)Nc3ccc4[nH]c(=O)[nH]c4c3)[nH]c2c1,-,.,-,-,-,-,.,.
Cc1cc(Cl)cc(C)c1OCCCCn1ccnc1,-,-,-,-,?,-,.,.
O=C(Nc1ccc(Br)cn1)c1cccc2ccccc12,-,-,-,-,-,56,50,81
CCN(CC)c1ccc2c(c1)oc(=O)c1c(Cl)cc(=O)oc12,-,-,-,-,-,98.9,99.5,56.6
CCC1Nc2ncnc(N3CCN(c4ccccc4)CC3)c2N(Cc2ccc(Br)cc2)C1=O (stereo not given),-,-,-,-,58.5,52.7,-,.
COc1cc(NC(=O)CSc2nc3[nH]ncc3c(=O)n2-c2ccc(Cl)cc2)cc(OC)c1,-,-,-,.,-,59,-,.
NC1=NC(=O)C(Cc2ccc(OC(F)(F)F)cc2)S1 (stereo not given),-,-,-,-,-,-,.,.
Cc1sc2c(c1C)C(=O)/C(=C\Nc1ccncc1)S(=O)(=O)N2C,-,-,-,-,-,-,.,.
O=C(CCc1nnc2ccc(N3CCOCC3)nn12)Nc1ccc(F)cc1F,-,-,-,-,-,-,.,.
CCC1CCCCN1c1nc(-c2cccc(OC)c2O)nc2ccccc12 (stereo not given),-,.,-,-,-,-,.,.
Cc1cc2oc(=O)cc(C)c2cc1NC(=O)CCC(=O)O,-,-,-,-,-,-,.,.
Cc1nnc(N2CCCC(C(=O)NCc3ccccc3F)C2)c2nn(-c3ccccc3)c(C)c12 (stereo not given),-,-,-,-,-,68.5,-,.
O=C1c2ccc3c4c(ccc(c24)C(=O)N1c1ccc(O)cc1)C(=O)N(c1ccc(O)cc1)C3=O,-,-,?,-,-,63.1,-,.
CCOc1ccccc1NS(=O)(=O)c1c(C)[nH]c(C)c1C(=O)N1CCCCC1,-,-,-,-,-,-,.,.
